Where a SMILES comes first, the peptide text is derived from it. The star is where a group is joined. Cbz = O=C(OCc1ccccc1)*
Tests used:
Lj-p53 = Lj-p53 degradation in p53/Mdm2 double-knockout cells; format: cell-based; conditions: 4 h before harvest, Western blot, lane 4
Hs-p53 = Hs-p53 degradation in p53/Mdm2 double-knockout cells; format: cell-based, human; expressed in mouse embryonic fibroblasts; conditions: 4 h before harvest, Western blot
Hs-p53–HDM2^Nterm = experiment: In vitro pull-down of Hs-p53 by HDM2Nterm in presence of inhibitor; format: binding, human; conditions: in vitro translated proteins, inhibitor 30 min, Fig. 7A lanes 1–3
Hs-p53–Lj-Mdm2^Nterm = experiment: In vitro pull-down of Hs-p53 by Lj-Mdm2Nterm in presence of inhibitor; format: binding, human p53; lamprey (Lethenteron japonicum) Mdm2; conditions: in vitro translated proteins, inhibitor 30 min, Fig. 7A lanes 4–6
Lj-p53–Lj-Mdm2^Nterm = experiment: In vitro pull-down of Lj-p53 by Lj-Mdm2Nterm in presence of inhibitor; format: binding, lamprey (Lethenteron japonicum); conditions: Fig. 7A
Summary of the method: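 Anti-HA antibody (1 µg per 10 µL Protein G beads, 1 h in PBST–3% BSA) captured in vitro translated HA-tagged Mdm2 N-terminal bait (30 min, rotating). Test compound was added at the required concentrations for 30 min, with DMSO as control. In vitro translated Flag-Lj-p53 was then added for 1 h. Beads were washed, and eluates were heated 5 min at 95°C, run on SDS-PAGE and immunoblotted with HRP anti-Flag.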

Compound | block of Lj-Mdm2-mediated Lj-p53 reduction by proteasome inhibitor (Lj-p53) | block of Lj-Mdm2-mediated Hs-p53 degradation by proteasome inhibitor (Hs-p53) | block of binding of Hs-p53 to HDM2Nterm (Hs-p53–HDM2^Nterm) | block of binding of Hs-p53 to Lj-Mdm2Nterm (Hs-p53–Lj-Mdm2^Nterm) | block of binding of Lj-p53 to Lj-Mdm2Nterm (Lj-p53–Lj-Mdm2^Nterm; in vitro translated proteins, inhibitor 30 min) | interaction with the p53-binding pocket in Lj-Mdm2Nterm (Lj-p53–Lj-Mdm2^Nterm; inferred from pull-down)
CC(C)C[C@@H](C=O)NC(=O)[C@H](CC(C)C)NC(=O)[C@H](CC(C)C)NC(=O)OCc1ccccc1 [MG132] (Cbz-Leu-Leu-Leu-aldehyde) | partially blocked | only partially blocked | – | – | – | –
Nutlin | – | – | could block the binding of Hs-p53 to HDM2^Nterm | not by Nutlin | not by Nutlin | interacts poorly, if at all

Reference: paper PMC4743058 (Genes & Development, 2016)
